From ChEMBL document CHEMBL1649429, “Novel plasmid-encoded ceftazidime-hydrolyzing CTX-M-53 extended-spectrum beta-lactamase from Salmonella enterica serotypes Westhampton and Senftenberg” (Antimicrob Agents Chemother, 2009)

Assays:
[1] = substrate: CC(C)(O/N=C(\C(=O)N[C@@H]1C(=O)N2C(C(=O)[O-])=C(C[n+]3ccccc3)CS[C@H]12)c1csc(N)n1)C(=O)O; settings: Escherichia coli
[2] = substrate: C[C@H]1[C@H](NC(=O)/C(=N\OC(C)(C)C(=O)O)c2csc(N)n2)C(=O)N1S(=O)(=O)O; settings: Escherichia coli
[3] = substrate: CC(C)(O/N=C(\C(=O)N[C@@H]1C(=O)N2C(C(=O)[O-])=C(C[n+]3ccccc3)CS[C@H]12)c1csc(N)n1)C(=O)O; settings: Escherichia coli; remark: listed apart in the source
[4] = substrate: C[C@H]1[C@H](NC(=O)/C(=N\OC(C)(C)C(=O)O)c2csc(N)n2)C(=O)N1S(=O)(=O)O; settings: Escherichia coli; remark: listed apart in the source
[5] = substrate: CC1(C)S[C@@H]2[C@H](NC(=O)[C@H](N)c3ccc(O)cc3)C(=O)N2[C@H]1C(=O)O; assay: (§1) Ratio of Kcat/Km for Salmonella enterica serotype Westhampton beta-lactamase CTX-M-53; settings: Salmonella enterica subsp. enterica serovar Westhampton
Procedure, shortened: (§2)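 CTX-M-53 was purified from E. coli DH5 carrying recombinant pCTX-M-53, grown in brain heart infusion with cefotaxime 2 µg/ml for 18 h at 37°C. Cells were sonicated in 20 mM MES-NaOH pH 6.0, and nucleic acids removed with spermine. The enzyme was purified by SP Sepharose ion exchange and Superose 12 gel filtration. Km and kcat were measured by computerized microacidimetry, three determinations each.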

[6] = substrate: C[C@H]1[C@H](NC(=O)/C(=N\OC(C)(C)C(=O)O)c2csc(N)n2)C(=O)N1S(=O)(=O)O; assay: as §1; settings: Salmonella enterica subsp. enterica serovar Westhampton
Procedure, shortened: as §2

[7] = substrate: CO/N=C(\C(=O)N[C@@H]1C(=O)N2C(C(=O)O)=C(COC(C)=O)CS[C@H]12)c1csc(N)n1; assay: as §1; settings: Salmonella enterica subsp. enterica serovar Westhampton
Procedure, shortened: as §2

[8] = substrate: CCN1CCN(C(=O)N[C@@H](C(=O)N[C@@H]2C(=O)N3[C@@H]2SC(C)(C)[C@@H]3C(=O)O)c2ccccc2)C(=O)C1=O; assay: as §1; settings: Salmonella enterica subsp. enterica serovar Westhampton
Procedure, shortened: as §2

[9] = substrate: CC(=O)OCC1=C(C(=O)O)N2C(=O)[C@@H](NC(=O)Cc3cccs3)[C@H]2SC1; assay: as §1; settings: Salmonella enterica subsp. enterica serovar Westhampton
Procedure, shortened: as §2

[10] = substrate: CO/N=C(\C(=O)N[C@@H]1C(=O)N2C(C(=O)O)=C(COC(N)=O)CS[C@H]12)c1ccco1; assay: as §1; settings: Salmonella enterica subsp. enterica serovar Westhampton
Procedure, shortened: as §2

[11] = substrate: CC(C)(O/N=C(\C(=O)N[C@@H]1C(=O)N2C(C(=O)[O-])=C(C[n+]3ccccc3)CS[C@H]12)c1csc(N)n1)C(=O)O; assay: as §1; settings: Salmonella enterica subsp. enterica serovar Westhampton
Procedure, shortened: as §2

[12] = substrate: CC1(C)S[C@@H]2[C@H](NC(=O)[C@H](C(=O)O)c3ccsc3)C(=O)N2[C@H]1C(=O)O; assay: as §1; settings: Salmonella enterica subsp. enterica serovar Westhampton
Procedure, shortened: as §2

[13] = substrate: CC1(C)S[C@@H]2[C@H](NC(=O)Cc3ccccc3)C(=O)N2[C@H]1C(=O)O; assay: as §1; settings: Salmonella enterica subsp. enterica serovar Westhampton
Procedure, shortened: as §2

[14] = substrate: CO/N=C(\C(=O)N[C@@H]1C(=O)N2C(C(=O)[O-])=C(C[n+]3cccc4c3CCC4)CS[C@H]12)c1csc(N)n1; assay: as §1; settings: Salmonella enterica subsp. enterica serovar Westhampton
Procedure, shortened: as §2

[15] = substrate: CC1(C)S[C@@H]2[C@H](NC(=O)[C@H](N)c3ccc(O)cc3)C(=O)N2[C@H]1C(=O)O; assay: (§3) Activity of Salmonella enterica serotype Westhampton beta-lactamase CTX-M-53; settings: Salmonella enterica subsp. enterica serovar Westhampton
Procedure, shortened: as §2

[16] = substrate: C[C@H]1[C@H](NC(=O)/C(=N\OC(C)(C)C(=O)O)c2csc(N)n2)C(=O)N1S(=O)(=O)O; assay: as §3; settings: Salmonella enterica subsp. enterica serovar Westhampton
Procedure, shortened: as §2

[17] = substrate: CO/N=C(\C(=O)N[C@@H]1C(=O)N2C(C(=O)O)=C(COC(C)=O)CS[C@H]12)c1csc(N)n1; assay: as §3; settings: Salmonella enterica subsp. enterica serovar Westhampton
Procedure, shortened: as §2

[18] = substrate: CCN1CCN(C(=O)N[C@@H](C(=O)N[C@@H]2C(=O)N3[C@@H]2SC(C)(C)[C@@H]3C(=O)O)c2ccccc2)C(=O)C1=O; assay: as §3; settings: Salmonella enterica subsp. enterica serovar Westhampton
Procedure, shortened: as §2

[19] = substrate: CC(=O)OCC1=C(C(=O)O)N2C(=O)[C@@H](NC(=O)Cc3cccs3)[C@H]2SC1; assay: as §3; settings: Salmonella enterica subsp. enterica serovar Westhampton
Procedure, shortened: as §2

[20] = substrate: CO/N=C(\C(=O)N[C@@H]1C(=O)N2C(C(=O)O)=C(COC(N)=O)CS[C@H]12)c1ccco1; assay: as §3; settings: Salmonella enterica subsp. enterica serovar Westhampton
Procedure, shortened: as §2

[21] = substrate: CC(C)(O/N=C(\C(=O)N[C@@H]1C(=O)N2C(C(=O)[O-])=C(C[n+]3ccccc3)CS[C@H]12)c1csc(N)n1)C(=O)O; assay: as §3; settings: Salmonella enterica subsp. enterica serovar Westhampton
Procedure, shortened: as §2

[22] = substrate: CC1(C)S[C@@H]2[C@H](NC(=O)[C@H](C(=O)O)c3ccsc3)C(=O)N2[C@H]1C(=O)O; assay: as §3; settings: Salmonella enterica subsp. enterica serovar Westhampton
Procedure, shortened: as §2

[23] = substrate: CC1(C)S[C@@H]2[C@H](NC(=O)Cc3ccccc3)C(=O)N2[C@H]1C(=O)O; assay: as §3; settings: Salmonella enterica subsp. enterica serovar Westhampton
Procedure, shortened: as §2

[24] = substrate: CO/N=C(\C(=O)N[C@@H]1C(=O)N2C(C(=O)[O-])=C(C[n+]3cccc4c3CCC4)CS[C@H]12)c1csc(N)n1; assay: as §3; settings: Salmonella enterica subsp. enterica serovar Westhampton
Procedure, shortened: as §2

B1: Beta-lactamase CTX-M-16 (Escherichia coli), Q939N4 (protein)
chain: MVTKRVQRMMFAAAACIPLLLGSAPLYAQTSAVQQKLAALEKSSGGRLGVALIDTADNTQVLYRGDERFPMCSTSKVMAAAAVLKQSETQKQLLNQPVEIKPADLVNYNPIAEKHVNGTMTLAELSAAALQYSDNTAMNKLIAQLGGPGGVTAFARAIGDETFRLDRTEPTLNTAIPGDPRDTTTPRAMAQTLRQLTLGHALGETQRAQLVTWLKGNTTGAASIRAGLPTSWTAGDKTGSGGYGTTNDIAVIWPQGRAPLVLVTYFTQPQQNAESRRDVLASAARIIAEGL
In the case of B1, the kcat/Km [1] is reported as 0.04 s⁻¹ and the Km [2] is reported as 17 µM.

B2: Beta-lactamase CTX-M-27 (Escherichia coli), Q840M4 (protein)
chain: MVTKRVQRMMFAAAACIPLLLGSAPLYAQTSAVQQKLAALEKSSGGRLGVALIDTADNTQVLYRGDERFPMCSTSKVMAAAAVLKQSETQKQLLNQPVEIKPADLVNYNPIAEKHVNGTMTLAELSAAALQYSDNTAMNKLIAQLGGPGGVTAFARAIGDETFRLDRTEPTLNTAIPGDPRDTTTPRAMAQTLRQLTLGHALGETQRAQLVTWLKGNTTGAASIRAGLPTSWTVGDKTGSGGYGTTNDIAVIWPQGRAPLVLVTYFTQPQQNAESRRDVLASAARIIAEGL
B2 gave a kcat/Km [3] of 0.01 s⁻¹ and a Km [4] of 17 µM.

B3: Extended-spectrum beta-lactamase CTX-M-53 (Salmonella enterica subsp. enterica serovar Westhampton), Q2XPY6 (protein)
chain: MVKKSLRQFTLMATATVTLLLGSVPLYAQTVDVQQKLAELEQQSGGRLGVALINTADNSQILYRADERFAMCSTSKVMAVAAVLKKSESEPNLLNQRVEIKKSDLVNYNPIAEKHVNGTMSLAELSAAALQYSDNVAMNKLIAHVGGPASVTAFARQLGDETFRLDRTEPTLNTAIPGDPRDTTSPRAMAQTLRNLTLGKALGDSQRAQLVTWMKGNTTGAASIQAGLPASWVVGDKTGSGGYGTTNDIAVIWPKDRAPLILVIYFTQPQPKAESRRDVLASAAKIVTDGL
In the case of B3, the kcat/Km [5] is reported as 2.1 s⁻¹ µM⁻¹, the kcat/Km [6] is reported as 0.3 s⁻¹ µM⁻¹ and the kcat/Km [7] is reported as 3.2 s⁻¹ µM⁻¹. For the same protein, the kcat/Km [8] was 7.5 s⁻¹ µM⁻¹, the kcat/Km [9] was 16.4 s⁻¹ µM⁻¹ and the kcat/Km [10] was 3.6 s⁻¹ µM⁻¹. The kcat/Km [11] was 0.1 s⁻¹ µM⁻¹, the kcat/Km [12] was 0.5 s⁻¹ µM⁻¹ and the kcat/Km [13] was 13.5 s⁻¹ µM⁻¹. The kcat/Km [14] was 5.7 s⁻¹ µM⁻¹, the Km [15] was 40 µM and the kcat [15] was 85 s⁻¹. It also gave a Km [16] of 14 µM, a kcat [16] of 4 s⁻¹ and a Km [17] of 180 µM. It also gave a kcat [17] of 585 s⁻¹, a Km [18] of 12 µM and a kcat [18] of 90 s⁻¹. For the same protein, the Km [19] was 122 µM, the kcat [19] was 2000 s⁻¹ and the Km [20] was 80 µM. The kcat [20] was 292 s⁻¹, the Km [21] was 174 µM and the kcat [21] was 14 s⁻¹. It also gave a Km [22] of 18 µM, a kcat [22] of 10 s⁻¹ and a Km [23] of 10 µM. It also gave a kcat [23] of 135 s⁻¹, a Km [24] of 125 µM and a kcat [24] of 710 s⁻¹.
